Tests used:
[1] = Solubility of the compound in water/DMSO mixture; format: physicochemical; conditions: water/DMSO mixture; read-out: solubility
Summary of the method: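 Solubility was measured in water/DMSO (95:5, v/v) by HPLC with UV/vis detection.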

[2] = tested on: 8505C; experiment: Cytotoxicity against human 8505C cells assessed as cell viability after 96 hrs by SRB assay; format: functional, cell-based; conditions: Homo sapiens, 8505C, 96 h
[3] = tested on: SW-1736; experiment: Cytotoxicity against human SW1736 cells assessed as cell viability after 96 hrs by SRB assay; format: functional, cell-based; conditions: Homo sapiens, SW-1736, 96 h
[4] = tested on: NIH3T3; experiment: Cytotoxicity against mouse NIH/3T3 cells assessed as cell viability after 96 hrs by SRB assay; format: cell-based; conditions: NIH3T3, 96 h
[5] = tested on: MCF7; experiment: Cytotoxicity against human MCF7 cells assessed as cell viability after 96 hrs by SRB assay; format: functional, cell-based; conditions: Homo sapiens, MCF7, 96 h
[6] = Cytotoxicity against human A253 cells assessed as cell viability after 96 hrs by SRB assay; format: functional, cell-based; conditions: Homo sapiens, A253, 96 h
[7] = tested on: A549; experiment: Induction of apoptosis in human A549 cells assessed as early apoptotic cells at 5 uM after 6 hrs by annexin V/propidium iodide staining-based FACS flow cytometric analysis relative to control; format: functional
Summary of the method: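 A549 cells incubated 6 h with compound, then analysed by FACS annexin V/propidium iodide assay. Phosphatidylserine translocation to the outer membrane was taken as the early-apoptosis marker. Cells were scored as percentage dying by necrosis versus programmed cell death. Betulinic acid and maslinic acid were the reference standards.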

[8] = Cytotoxicity against human Lipo cells assessed as cell viability after 96 hrs by SRB assay; format: functional, cell-based; conditions: Homo sapiens, Lipo, 96 h
[9] = Cytotoxicity against human 518A2 cells assessed as cell viability after 96 hrs by SRB assay; format: functional, cell-based; conditions: Homo sapiens, 518A2, 96 h
[10] = tested on: A549; experiment: Cytotoxicity against human A549 cells assessed as cell viability after 96 hrs by SRB assay; format: functional, cell-based; conditions: Homo sapiens, A549, 96 h
[11] = tested on: A2780; experiment: Cytotoxicity against human A2780 cells assessed as cell viability after 96 hrs by SRB assay; format: functional, cell-based; conditions: Homo sapiens, A2780, 96 h
[12] = tested on: DLD-1; experiment: Cytotoxicity against human DLD1 cells assessed as cell viability after 96 hrs by SRB assay; format: functional, cell-based; conditions: Homo sapiens, DLD-1, 96 h

solubility [1]: 192 µg/mL
Structure (SMILES): C=C(C)[C@@H]1CC[C@]2([C@H](O)C#CCN3CCOCC3)CC[C@]3(C)[C@H](CC[C@@H]4[C@@]5(C)CC[C@H](OC(C)=O)C(C)(C)[C@@H]5CC[C@]43C)[C@@H]12.Cl
IC50 [2]: 7.2 µM
IC50 [3]: 8.9 µM
IC50 [4]: 7.2 µM
IC50 [5]: 7.7 µM
IC50 [6]: 5.2 µM
Activity [7]: >90%
IC50 [8]: 2.4 µM
IC50 [9]: 7 µM
IC50 [10]: 7.6 µM
IC50 [11]: 4.1 µM
IC50 [12]: 5 µM
